Data published in paper PMC7579299 (Anti-Inflammatory & Anti-Allergy Agents in Medicinal …, 2020).

Legend:
[1] = system: MCF-7 (human breast cancer); test: Anticancer MTT assay, breast cancer cells; format: cell-based
Procedure, shortened: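 MCF-7 cells grown in DMEM with 10% FBS, penicillin and streptomycin at 37°C in 5% CO₂. About 5000 cells/well were exposed to test compound at 50-500 µg/mL (1 mg/ml DMSO working solution, 0.45-micron filtered) for 24, 48 or 72 h. MTT was added for 2 h, then lysis buffer for 4 h, and A570 was read. Viability = mean OD/control OD × 100.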

[2] = system: Human Red Blood Cell (HRBC) membrane; test: HRBC membrane stabilization method; format: cell-based
Procedure, shortened: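 Human red blood cell membrane stabilization assay, run in quadruplicate with diclofenac as reference. Hemolysis in distilled water was taken as 100%. Protection was calculated as % inhibition of hemolysis = 100 × (OD control − OD sample)/OD control.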

IC50 ([2]; Homo sapiens, Erythrocyte, read-out: HRBC membrane protection IC50) [nM] | Structure (SMILES) | Relative percentage activity (anticancer) [1] [%] | HRBC membrane average protection ([2]; n=4) [%]
– | COc1cccc2c1C(=O)c1c(O)c3c(c(O)c1C2=O)C[C@@](O)(C(=O)CO)C[C@@H]3O[C@H]1C[C@H](N)[C@H](O)[C@H](C)O1 [Doxorubicin] | 89.47 ± 2.87 | –
150 | O=C(O)Cc1ccccc1Nc1c(Cl)cccc1Cl [Diclofenac] | – | 82.15
